From PubChem BioAssay
A number with no mark means an inactive call. Results filed as inconclusive are left out. Calls of active or inactive are those of the source.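 Rule for the calls, unless noted: active = growth inhibition above 25% in both replicates, a cutoff set 3 SD above the mean; inconclusive = above 25% in only one replicate; inactive = the rest.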

Key:
[1] = OD615 S. cerevisiae growth inhibition, permissive medium, pilot counter-assay, permissive growth control for S. cerevisiae lifespan shortening project (AID 705); settings: OD615, 24 h, at 10 µM, active compounds read high
In short: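 System: Engineered DeaD yeast | Buffer or medium: SC raffinose/galactose permissive medium | Incubation: Cells pre-grown 4 h, then 24 h compound exposure, 30 °C humidified | Measured by: Absorbance (optical density) at 615 nm | Read-out: Reduction in yeast growth (OD615)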

[2] = Restrictive medium S. cerevisiae growth inhibition, OD615, pilot screen of yeast lifespan reduction project, restrictive growth control (AID 706;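 active = growth inhibition above a set limit, 3 SD over mean compound inhibition, in both replicates, cut at about 43% in these data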;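 note: modified DeaD lifespan yeast strain shifted to restrictive glucose medium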); settings: OD615, 48 h, at 10 µM, active compounds read high
In short: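 Material: modified S. cerevisiae; Medium: glucose-based CSMM-D restrictive medium; Compound dosing: one concentration, 10 µM final, 0.25% DMSO; Incubation: 48 h compound exposure at 30 °C; Measured by: OD615.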

[3] = viability gain of MRP-1-high H69AR cells under doxorubicin, pilot screen, MRP-1 activator project, CellTiter-Glo, duplicate (AID 807;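 active = viability increase at or above a cutoff of the median across tested compounds plus 3 SD, cut at about 8.5% in these data, passing the limit was not always enough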;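 note: compound pretreatment 18-22 h then 72 h combined with doxorubicin; 0% = doxorubicin alone and 100% = vehicle without doxorubicin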); settings: H69AR viability with doxorubicin, CellTiter-Glo luminescence; at 10 µM; active compounds read high
[4] = growth suppression of beta-catenin knockout HCT116, pilot screen, human colon tumor cells (AID 823;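 active = cell viability at or below a set limit in both duplicate runs, the limit being the all-compound median minus 4 SD, cut at about 23% in these data, passing the limit was not always enough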;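 note: 0% = wells killed by 20 µM Hyamine and 100% = untreated DMSO cell wells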); settings: CellTiter-Glo, 60 h, at 10 µM, active compounds read low
[5] = growth suppression of PTEN-deleted HCT116, pilot screen, cell-based, HCT116 clonal line, CellTiter-Glo (AID 824;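 active = viability at or below 27.92% in each of two runs, the all-compound median minus 4 SD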;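 note: 0% = 20 µM Hyamine control and 100% = vehicle cell control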); settings: 60 h, at 10 µM, active compounds read low
[6] = inhibitors of the yeast RAM network, pilot screen, dse1pr::URA3 reporter, 5-FOA selection (AID 869;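 active = inhibition over a set limit, the all-compound mean plus 3 SD, in both replicate runs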;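 note: 0% = DMSO wells with no growth and 100% = 10 µM 1-NA-PP1 with full growth; RAM network block rescues cells from 5-FOA so hits raise OD615 growth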); settings: S. cerevisiae dse1pr::URA3 5-FOA growth, OD615, 2 d; at 10 µM; active compounds read high; strain carries analog-sensitive mutant Cbk1 kinase
[7] = RAM signaling pathway blockade in yeast – S. cerevisiae, Pdr1DBD-CYC8 efflux-inhibited sensitized strain, primary screen (AID 1298;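 active = RAM network inhibition above 8.4% in each of two replicates, 3 SD over the compound average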;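 note: 0% = DMSO untreated cells without growth and 100% = 10 µM 1-NA-PP1 full growth; higher means more yeast growth rescued from 5-FOA killing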); settings: S. cerevisiae cbk1-as DSE1-URA3 strain, 5-FOA growth OD615, 2 d; at 50 µM; active compounds read high

| SMILES | growth inhibition [1] | growth inhibition [2] | viability increase [3] | viability [4] | viability [5] | inhibition [6] | RAM network inhibition [7] |
| --- | --- | --- | --- | --- | --- | --- | --- |
| CCC1CCCCN1Cc1nc2c(c(=O)n(C)c(=O)n2C)n1Cc1ccccc1 (stereo not drawn) | 6.88% | -0.26% | 3.7% | 75.3% | 74.4% | 2.1% | 2.14% |
| O=C(COc1ccc(F)cc1)Nc1nccs1 | -3.23% | 4.43% | 2.32% | 103% | 90.2% | 3.26% | 5.34% |
| O=c1[nH]c(NCCCO)nc2c1C1(CCCC1)Cc1ccccc1-2 | -1.02% | -4.91% | -0.94% | 97.1% | 96.2% | -0.175% | 6.67% |
| CCOC(=O)c1ccc(Nc2nnc(C(C)(C)C)c(=O)[nH]2)cc1 | -18.6% | -21.9% | -7.93% | 49.6% | 43.7% | 0.35% | 2.06% |
| CCOC(=O)c1cc2c(=O)n3ccccc3nc2n(C(C)C)c1=NC(=O)c1ccncc1 | 6.47% | 4.03% | -1.27% | 98.3% | 94.7% | -0.45% | -0.58% |
| O=C(O)C1CC=CCC1C(=O)Nc1cccc(Cl)c1Cl (stereo not drawn) | -8.95% | -11.1% | -1.82% | 99.6% | 101% | 3.07% | 0.21% |
| COc1ccc(C(=O)Nc2ccc3oc(-c4cccc(F)c4)nc3c2)cc1OC | -9.88% | -5.71% | -2.46% | 95.1% | 90.3% | 3.53% | 3.33% |
| COc1ccc(OC)c(CNC(=O)Cc2c(C(=O)O)[nH]c3ccccc23)c1 | -7.09% | -25% | -0.54% | 104% | 101% | -0.185% | 5.43% |
| COc1ccc(-n2c(SCC(=O)Nc3cc(C)on3)nc3c(c2=O)SCC3)cc1 | -13.1% | -6.83% | 0.28% | 112% | 95.5% | 4.46% | 6.81% |
| CCOCCCNC(=O)C(c1ccc(C)cc1)N1CCOCC1 (stereo not drawn) | -11.9% | 2.48% | -3.18% | 93.2% | 102% | 1.84% | 1.62% |
| O=C(Nc1cccc2ccccc12)N1CCN(c2ccc(F)cc2)CC1 | -12.3% | -14.3% | -1.74% | 98.6% | 98.8% | 1.88% | 3.08% |
| CCCOC(=O)C1=C(C)NC2=C(C(=O)CC(C)(C)C2)C1c1ccc(N(C)C)cc1 (stereo not drawn) | -2.65% | 0.07% | -2.59% | 90.8% | 80.9% | -0.505% | 6.21% |
| Cc1ccc(-c2nnc3ccc(SC(C)C(=O)O)nn23)cc1 (stereo not drawn) | 13.9% | 60.9% (active) | -1.29% | 99.1% | 97.8% | 2.31% | 3.9% |
| CCN1CCN(C(=O)Nc2ccc(Cc3ccc(NC(=O)N4CCN(CC)CC4)cc3)cc2)CC1 | -9.89% | -9.14% | -2.42% | 78.3% | 86.7% | 1.72% | 2.65% |
| CCCS(=O)(=O)c1nc(S(=O)(=O)c2ccc(C)cc2)c(NCCCN2CCOCC2)s1 | 0.84% | -0.48% | -1.8% | 91.8% | 99.9% | 0.475% | 5.15% |
| Cc1ccc(C)c(C(=O)COC(=O)c2ccc(Br)o2)c1 | -12.9% | -17.1% | -0.26% | 94.2% | 86.2% | 0.38% | 1.4% |
| COc1ccc(OC)c2c1sc(=NC(=O)CN1C(=O)CCC1=O)n2C | -3.75% | 5.91% | -1.92% | 92.7% | 87.4% | 1.16% | 2.41% |
| C=CCn1c(NC(C)c2cc(Cl)ccc2O)nc2ccccc21 (stereo not drawn) | -8.04% | -0.215% | -0.96% | 68.6% | 65.1% | 0.29% | -1.03% |
| Cc1ccc2nc(NC(=O)CCNS(=O)(=O)c3cccs3)sc2c1 | -5.57% | -7.59% | 3.2% | 87% | 71.7% | 0.45% | 3.7% |
| O=C(OCN1C(=O)c2ccccc2C1=O)c1cccs1 | -2.01% | -11.2% | -0.64% | 94.7% | 96.5% | 1.2% | 1.51% |
| COc1cccc(C2CC(c3cccc(OC)c3)n3nc(N)nc3N2)c1 (stereo not drawn) | -4.01% | 3.82% | -2.05% | 95.2% | 92.6% | 0.07% | 2.5% |
| CCn1nc(C(=O)OCC(=O)c2ccc3c(c2)OCCO3)c2ccccc2c1=O | -8.66% | -8.03% | -3.31% | 89.9% | 90.3% | 1.78% | 3.16% |
| COc1ccc(Br)cc1C1CC(=O)N2CN(Cc3ccccc3)CSC2=C1C#N (stereo not drawn) | 4.47% | 12.8% | -4.64% | 85% | 87.5% | 2.63% | 4.51% |
| O=C(Nc1ccccc1Oc1ccccc1)C1CC1 | -13.6% | 3.26% | -2.26% | 89.5% | 93.1% | 0.595% | 3.21% |
| Cc1ccc(C(=O)CC2(O)C(=O)N(C)c3ccccc32)o1 (stereo not drawn) | -7.12% | -13.5% | -2.33% | 99.3% | 96.2% | 0.645% | 1.32% |

| SMILES | growth inhibition [1] | growth inhibition [2] | viability increase [3] | viability [4] | viability [5] | inhibition [6] | RAM network inhibition [7] |
| --- | --- | --- | --- | --- | --- | --- | --- |
| CCc1nnc(SCc2ccc(OC)c(Br)c2)n1N | 6.13% | -2.06% | -0.5% | 104% | 98.9% | 0.21% | 2.41% |
| CCOC(=O)N1CCN(c2cc(C)nc3nc(C)nn23)CC1 | -11.9% | -9.88% | -1.28% | 105% | 97.1% | 3.44% | 2.21% |
| COc1ccccc1C(=O)Nc1nnc(-c2ccc(F)cc2)o1 | -8.41% | -13.1% | 0.01% | 101% | 101% | 0.59% | 2.59% |
| O=C(NCc1ccco1)c1cnccn1 | 3.99% | 5.22% | -2.25% | 98.7% | 101% | 2.81% | -0.25% |
| CC1=C(C(=O)OCc2ccccc2)C(c2ccco2)C2=C(CC(C)(C)CC2=O)N1 (stereo not drawn) | -13.1% | -7.33% | -6.3% | 71.9% | 67.5% | 2.4% | 1.23% |
| O=C(O)C1(P(=O)(c2ccccc2)c2ccccc2)CCC1 | -13.9% | -5.79% | -0.11% | 99.6% | 99.3% | 1.34% | 3.04% |
| Cc1cccc(N2C(=O)SC(N(CC(=O)O)c3cccc(C)c3)C2=O)c1 (stereo not drawn) | -12.5% | 15.6% | -3.96% | 103% | 99.1% | 1.24% | 5.06% |
| O=C1CC(C(=O)N2CCN(c3ccc(F)cc3)CC2)CN1CCc1ccccc1 (stereo not drawn) | -1.65% | 5.89% | -2.3% | 99.2% | 92.6% | -0.23% | 1.03% |
| COc1cc(C(=O)NCc2ccco2)c(Br)c(OC)c1OC | -1.05% | -12.5% | -4.68% | 98.3% | 96% | 0.865% | -0.16% |
| COC(=O)c1sc2ccccc2c1N | 1.37% | 27.7% | -3.26% | 101% | 94.6% | 0.515% | 2.29% |
| C1=C(N2CCOCC2)/C(=C/c2nc3ccccc3[nH]2)CC1 | -10.4% | 19.2% | -4.25% | 78.9% | 82.1% | 0.41% | 2.44% |
| Cc1cc(C)c(S(=O)(=O)N2CCN(CCO)CC2)c(C)c1 | 4.04% | 10.5% | 0.8% | 108% | 97.4% | 1.64% | 2.45% |
| Cc1cc(=O)[nH]c(SCc2cc(=O)n3nc(C)sc3n2)n1 | 4.53% | -7.55% | -1% | 104% | 96.5% | 1.32% | 5.96% |
| O=C(NCC1CCCO1)c1ccc2c(c1)N(Cc1ccccc1)C(=O)CS2=O (stereo not drawn) | -1.31% | 8.91% | -0.66% | 91.2% | 88.3% | 1.06% | 0.78% |
| Cc1cc(C(=O)Nc2ccc3c(c2)OCCO3)co1 | -4.03% | 5.26% | -0.16% | 96.7% | 92.1% | 0.06% | -0.41% |
| CSC1=NCCN1C(=O)Cc1ccc(F)cc1 | -0.72% | 0.85% | 2.96% | 105% | 103% | 0.725% | 4.04% |
| O=c1oc2ccccc2n1CCCOc1ccccc1 | 1.24% | -1.04% | 1.28% | 98.1% | 96.5% | 2.02% | 1.62% |
| COc1ccc(C2C(C(=O)Nc3ccccc3OC)=C(C)Nc3ncnn32)cc1 (stereo not drawn) | -18.5% | 6.38% | -3.68% | 99.2% | 94.4% | 1.78% | -2.3% |
| CN(C)S(=O)(=O)c1ccc2c(c1)c(=O)c(C(=O)N1CCN(c3ccccn3)CC1)cn2C | -5.42% | 5.45% | 1.06% | 97.9% | 104% | 0.415% | 4.54% |
| O=C(c1ccco1)N1CCN(c2ncccn2)CC1 | -12.9% | -5.72% | -1.88% | 98.9% | 96.3% | 2.97% | -0.22% |
| COc1ccc(-n2ncc3c(N4CCN(c5cc(C)ccc5C)CC4)ncnc32)cc1 | -8.7% | 4.27% | -4.46% | 61.3% | 68% | 2.01% | 3.49% |
| COc1ccc(C2NC(=O)NC(O)(C(F)(F)F)C2C(=O)c2ccc(C)cc2)cc1 (stereo not drawn) | 6.2% | -7.89% | -2.35% | 100% | 95.1% | 0.56% | -1.03% |
| O=C1NC(c2cccs2)C(C(=O)c2ccccc2)C(O)(C(F)(F)F)N1 (stereo not drawn) | -0.14% | -7.88% | -0.03% | 94.8% | 90.4% | 0.61% | 0.87% |
| [O-]/[N+](=C/c1cccnc1)c1ccc(Br)cc1 | -11.4% | -4.11% | -4.72% | 93.8% | 94% | 2.69% | 8.64% |
